Several values for one entry are separate records, joined by “and”; a condition that tells them apart may be missing. Equal values may be shown once.
System: Fibroblast
Assay: Multiplex assay against human fibroblast
Type: toxicity, cell-based
Outline: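 With compound added, live cells were imaged on a CQ1 microscope at 37°C and 5% CO2; staining with Hoechst33342, BioTracker Green Microtubule Cytoskeleton Dye, MitoTracker Red and Annexin V Alexa Fluor 680 had been done at seeding. The CellPathfinder machine-learning gating scheme split cells into Hoechst high-intensity objects or normal cells, normal cells into healthy, pyknosed or fragmented nuclei, and pyknosed cells into mitotic or apoptotic. The tubulin, mitochondrial-mass and membrane-permeability phenotypes are per cents of healthy-nucleus cells.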

[1] = 12 h, 1 µM, compound concentration 1 uM
[2] = 12 h, 10 µM, compound concentration 10 uM
[3] = 24 h, 1 µM, compound concentration 1 uM
[4] = 24 h, 10 µM, compound concentration 10 uM
[5] = 48 h, 1 µM, compound concentration 1 uM
[6] = 48 h, 10 µM, compound concentration 10 uM

## Cc1c(Cc2ccc3ccccc3n2)c2cc(F)ccc2n1CC(=O)O [TIMAPIPRANT]
[1]
  Population Apoptotic (%): 41% and 33%
  Population Fragmented Nuclei (%): 12% and 28%
  Population Healthy Nuclei (%): 67% and 49%
  Population Hoechst High Intensity Objects (%): 5%
  Population Membrane Permeable-Phenotype (%): 1% and 9%
  Population Mitochondria Different-Phenotype (%): 7% and 4%
  Population Mitotic Cells (%): 58% and 66%
  Population Normal (%): 94%
  Population Pyknosed Nuclei (%): 19% and 22%
  Population Tubulin-Different-Phenotype (%): 26% and 43%
  Total Cell Count: 171 and 142
[2]
  Population Apoptotic (%): 66% and 53%
  Population Fragmented Nuclei (%): 13% and 26%
  Population Healthy Nuclei (%): 77% and 53%
  Population Hoechst High Intensity Objects (%): 2% and 5%
  Population Membrane Permeable-Phenotype (%): 0% and 1%
  Population Mitochondria Different-Phenotype (%): 7%
  Population Mitotic Cells (%): 33% and 46%
  Population Normal (%): 97% and 95%
  Population Pyknosed Nuclei (%): 8% and 19%
  Population Tubulin-Different-Phenotype (%): 35% and 43%
  Total Cell Count: 147 and 160
[3]
  Population Apoptotic (%): 33% and 47%
  Population Healthy Nuclei (%): 73% and 52%
  Population Hoechst High Intensity Objects (%): 1% and 5%
  Population Membrane Permeable-Phenotype (%): 3% and 7%
  Population Mitochondria Different-Phenotype (%): 2% and 4%
  Population Mitotic Cells (%): 66% and 52%
  Population Normal (%): 98% and 94%
  Population Pyknosed Nuclei (%): 17%
  Population Tubulin-Different-Phenotype (%): 26% and 38%
  Total Cell Count: 158 and 142
[4]
  Population Apoptotic (%): 66% and 52%
  Population Fragmented Nuclei (%): 14% and 29%
  Population Healthy Nuclei (%): 77% and 58%
  Population Hoechst High Intensity Objects (%): 2% and 7%
  Population Membrane Permeable-Phenotype (%): 0% and 3%
  Population Mitochondria Different-Phenotype (%): 6% and 10%
  Population Mitotic Cells (%): 33% and 47%
  Population Normal (%): 97% and 92%
  Population Pyknosed Nuclei (%): 8% and 12%
  Population Tubulin-Different-Phenotype (%): 30% and 52%
  Total Cell Count: 150 and 164
[5]
  Population Apoptotic (%): 72% and 61%
  Population Fragmented Nuclei (%): 15% and 36%
  Population Healthy Nuclei (%): 72% and 48%
  Population Hoechst High Intensity Objects (%): 7% and 6%
  Population Membrane Permeable-Phenotype (%): 0% and 2%
  Population Mitochondria Different-Phenotype (%): 2% and 1%
  Population Mitotic Cells (%): 27% and 38%
  Population Normal (%): 92% and 94%
  Population Pyknosed Nuclei (%): 12% and 14%
  Population Tubulin-Different-Phenotype (%): 25% and 34%
  Total Cell Count: 162 and 150
[6]
  Population Apoptotic (%): 66% and 60%
  Population Fragmented Nuclei (%): 18% and 30%
  Population Healthy Nuclei (%): 75% and 59%
  Population Hoechst High Intensity Objects (%): 5% and 2%
  Population Membrane Permeable-Phenotype (%): 0% and 1%
  Population Mitochondria Different-Phenotype (%): 3% and 1%
  Population Mitotic Cells (%): 33% and 40%
  Population Normal (%): 94% and 97%
  Population Pyknosed Nuclei (%): 6% and 9%
  Population Tubulin-Different-Phenotype (%): 31% and 37%
  Total Cell Count: 152 and 157

Reference: ChEMBL document CHEMBL5724801, “EUbOPEN Chemogenomics Library - Multiplex” (2024)
